Assay outcomes from PubChem BioAssay.
Most compounds without a hit are left out; they make up all but 1.8% or so of the library.
NPY-Y2 antag = NPY-Y2 receptor antagonists, primary screen, cell-based; inhibition, % at 2.7 µM; Neuropeptide Y receptor type 2 (Homo sapiens), P49146; AID 793, 2007; NPY-Y2 expressing cells, antagonist mode; actives 0.99% (n = 140,000); in the data active = inhibition above about 17%;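 note: 0% = vehicle with agonist challenge and 100% = reference antagonist with challenge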
Target sequence (P49146 whole entry, looked up): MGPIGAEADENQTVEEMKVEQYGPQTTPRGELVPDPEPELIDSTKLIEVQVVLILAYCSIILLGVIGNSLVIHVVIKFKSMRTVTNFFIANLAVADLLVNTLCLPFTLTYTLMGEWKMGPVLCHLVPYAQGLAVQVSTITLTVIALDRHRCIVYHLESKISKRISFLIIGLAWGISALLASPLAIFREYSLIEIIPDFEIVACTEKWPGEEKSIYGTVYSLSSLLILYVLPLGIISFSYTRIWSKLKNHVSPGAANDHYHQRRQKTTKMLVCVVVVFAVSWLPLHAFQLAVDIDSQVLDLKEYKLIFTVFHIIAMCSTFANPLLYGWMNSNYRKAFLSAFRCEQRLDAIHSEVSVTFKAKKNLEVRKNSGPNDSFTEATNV
NPY Y1 blocker = NPY-Y1 receptor antagonists, primary screen, cell-based; Neuropeptide Y receptor type 1 (Homo sapiens), P25929; HEK293-CNG Y1 cells, membrane potential fluorescence; NPY at EC95, then isoproterenol; inhibition, % at 3.6 µM; actives 1% (n = 200,000); AID 1040, 2008;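 active = inhibition above the campaign mean inhibition of all tested compounds plus 3 SD, cut at about 20% in these data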;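 note: 0% = DMSO wells given NPY plus isoproterenol and 100% = isoproterenol alone without NPY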
Target sequence (P25929 whole entry, looked up): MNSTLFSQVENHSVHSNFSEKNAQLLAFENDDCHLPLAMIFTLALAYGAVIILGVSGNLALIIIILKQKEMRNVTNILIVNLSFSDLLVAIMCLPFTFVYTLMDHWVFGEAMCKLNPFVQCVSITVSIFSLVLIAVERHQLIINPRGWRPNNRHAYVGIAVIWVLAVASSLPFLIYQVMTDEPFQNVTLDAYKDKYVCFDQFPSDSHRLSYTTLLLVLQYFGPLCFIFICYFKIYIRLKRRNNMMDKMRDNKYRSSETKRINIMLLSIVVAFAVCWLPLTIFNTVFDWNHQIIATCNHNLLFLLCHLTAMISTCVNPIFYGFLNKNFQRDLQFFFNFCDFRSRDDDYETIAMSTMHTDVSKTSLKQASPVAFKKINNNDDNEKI
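Test system – HEK293 Y1/CNG channel cell line · Also added – NPY agonist 25 nM, then isoproterenol 1 µM plus Ro 20-1724 25 µM · Compound dosing – one concentration, 3.6 µM, in 0.4% DMSO · Schedule – compound incubation 1 h at room temperature, readout 45 min post-stimulation · Technique – fluorescence, membrane potential probe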
NPY-Y2 PAM-ag = NPY-Y2 potentiators or agonists, primary screen, cell-based; activation, % at 3.6 µM; AID 1359, 2008; cells expressing NPY-Y2, potentiator/agonist read-out; Neuropeptide Y receptor type 2 (Homo sapiens), P49146; actives 0.45% (n = 220,000); in the data active = activation above about 27%;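 note: cells stimulated with NPY near EC25 plus isoproterenol at EC100; 0% = vehicle plus submaximal agonist and 100% = vehicle plus saturating agonist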
NPY-Y1 PAM-ag = NPY-Y1 receptor potentiators or agonists, primary screen, cell-based | Neuropeptide Y receptor type 1 (Homo sapiens), P25929 | NPY-Y1 expressing cells, potentiator/agonist activation | activation, % at 3.6 µM | actives 0.37% (n = 220,000) | AID 1304, 2008; in the data active = activation above about 33%, passing the limit was not always enough;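 note: cells stimulated with NPY at EC10 then isoproterenol at EC100; 0% = low agonist plus stimulus and 100% = saturating agonist plus stimulus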
NPY-Y2 confirm = NPY-Y2 potentiators or agonists, confirmation, cell-based. shares compounds with NPY-Y2 PAM-ag. cell-based NPY-Y2 potentiator/agonist assay. activation, % at 3.6 µM. actives 20% (n = 450); in the data active = activation above about 33%
NPY-Y1 potentiator = NPY-Y1 potentiators or agonists, counter-screen for NPY-Y2 potentiator project, cell-based, fluorescence. actives 20% (n = 450). activation, % at 3.6 µM. Y1 HEK293-CNG cells, membrane potential fluorescence. shares compounds with NPY-Y2 PAM-ag; in the data active = activation above about 45%;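 note: cells stimulated with submaximal NPY then isoproterenol with phosphodiesterase inhibitor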
NPY-Y1 agonist 2 = NPY-Y1 direct agonists, selectivity assay for NPY-Y2 potentiator project, cell-based, fluorescence; activation, % at 3.6 µM; shares compounds with NPY-Y2 PAM-ag; actives 37% (n = 450); HEK293 Y1-CNGC, membrane potential fluorescence, agonism;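 active = activation above the mean of DMSO-only control wells plus 3 SD, cut at about 18% in these data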;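 note: cells stimulated with 1 µM isoproterenol plus the PDE inhibitor Ro 20-1724; 0% = isoproterenol with DMSO and no NPY and 100% = 40 nM NPY; Y1 agonists lower the membrane potential dye signal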
CNGC inhibitor = CNGC cAMP sensor activity inhibitors, counter-screen for NPY-Y2 potentiator project, cell-based, HEK293-CNG parental, membrane potential fluorescence. shares compounds with NPY-Y2 PAM-ag. inhibition, % at 3.6 µM. isoproterenol cAMP. actives 32% (n = 450);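 active = inhibition above the control-well mean plus 3 SD of those wells, cut at about 22% in these data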;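 note: 0% = DMSO with isoproterenol and 100% = DMSO without isoproterenol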
Y2 agonist ctr = NPY-Y2 direct agonists, counter-screen for NPY-Y2 potentiator project, cell-based, fluorescence. activation, % at 3.6 µM. AID 1710, 2009. actives 56% (n = 450). shares compounds with NPY-Y2 PAM-ag. HEK293 Y2/CNGC cells, membrane potential fluorescence, agonist mode;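 active = activation above the mean of solvent-only control wells plus 3 SD, cut at about 10% in these data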;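 note: cells stimulated by isoproterenol with no NPY added so direct agonism is tested; 0% = DMSO with isoproterenol alone and 100% = NPY at EC100 plus isoproterenol; agonism lowers probe fluorescence through less cAMP and CNG channel opening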
An asterisk follows results filed as active.

For CCOC(=O)c1c(C)nc2sc3c(c2c1-c1ccc(OC)cc1)NC(c1ccc(OC)cc1)NC3=O (centres undefined) the results were NPY-Y2 antag 5.8, NPY Y1 blocker 4.8, NPY-Y2 PAM-ag 14.5 and NPY-Y1 PAM-ag -17.4.
`COc1ccc(Nc2nc(N)c([N+](=O)[O-])c(NCCO)n2)cc1` gave NPY-Y2 PAM-ag 24.2 and NPY-Y1 PAM-ag 20.2.
`O=C(N/N=C\c1ccc(Cl)cc1)C1=NOC2COC3(CCN(c4ccc([N+](=O)[O-])cc4)CC3)OCC12` (centres undefined) gave NPY-Y2 PAM-ag 45.2*, NPY-Y1 PAM-ag 13.5, NPY-Y2 confirm 10.4, NPY-Y1 potentiator -13.4, NPY-Y1 agonist 2 16.0, CNGC inhibitor 8.5 and Y2 agonist ctr 27.0*.
`O=[N+]([O-])c1cc([N+](=O)[O-])c2c(=Nc3ccccc3)n(-c3ccccc3)n(O)c2c1` gave NPY Y1 blocker -1.4, NPY-Y2 PAM-ag 45.8*, NPY-Y1 PAM-ag 28.1, NPY-Y2 confirm 46.7*, NPY-Y1 potentiator 52.3*, NPY-Y1 agonist 2 46.7*, CNGC inhibitor 33.6* and Y2 agonist ctr 64.9*.
Screening CCOC(=O)Nc1nnc(-c2cccc(OC)c2)s1 returned NPY-Y2 antag 2.8, NPY Y1 blocker 1.6, NPY-Y2 PAM-ag 48.8*, NPY-Y1 PAM-ag 15.1, NPY-Y2 confirm 8.0, NPY-Y1 potentiator 17.9, NPY-Y1 agonist 2 24.7*, CNGC inhibitor -6.1 and Y2 agonist ctr 7.9.
`Nc1ccccc1NC1CCCCC1` gave NPY Y1 blocker -3.0, NPY-Y2 PAM-ag 36.2*, NPY-Y1 PAM-ag 32.5, NPY-Y2 confirm 20.7, NPY-Y1 potentiator 33.8, NPY-Y1 agonist 2 17.1, CNGC inhibitor 26.4* and Y2 agonist ctr 24.1*.
`c1coc(Cn2c(-c3ccco3)nc3ccccc32)c1` gave NPY-Y2 antag 8.5, NPY Y1 blocker -7.4, NPY-Y2 PAM-ag 4.6 and NPY-Y1 PAM-ag -19.6.
For Cc1ccc2nc(C)c(C(=O)NN=C3CCCCCC3)n2c1 the results were NPY Y1 blocker 0.9, NPY-Y2 PAM-ag 20.0 and NPY-Y1 PAM-ag 21.2.
`CC(C)C(c1nnnn1Cc1cccs1)N1CCN(C(=O)c2ccco2)CC1` (centres undefined) gave NPY Y1 blocker 5.1, NPY-Y2 PAM-ag -10.8 and NPY-Y1 PAM-ag -2.2.
`COC(=O)c1c(C)[nH]c(C)c1-c1ccccc1Cl` gave NPY-Y2 antag 2.5, NPY Y1 blocker 3.7, NPY-Y2 PAM-ag 19.2 and NPY-Y1 PAM-ag 0.5.
Screening CCOC(=O)N(NC(=O)C(O)(CC(C)C)CC(C)C)c1ccccc1 returned NPY-Y2 antag 7.9, NPY Y1 blocker 12.8, NPY-Y2 PAM-ag -3.1 and NPY-Y1 PAM-ag -12.7.
For Clc1ccc2[nH]c3c(c2c1)CCc1cn[nH]c1-3 the results were NPY-Y2 antag -3.7, NPY Y1 blocker -13.0, NPY-Y2 PAM-ag 46.1*, NPY-Y1 PAM-ag 41.3, NPY-Y2 confirm 33.5*, NPY-Y1 potentiator 45.0*, NPY-Y1 agonist 2 34.3*, CNGC inhibitor 35.4* and Y2 agonist ctr 25.1*.
`c1ccc2c3c([nH]c2c1)-c1[nH]ncc1CC3` gave NPY-Y2 antag -0.7, NPY Y1 blocker -6.0, NPY-Y2 PAM-ag -0.8 and NPY-Y1 PAM-ag 10.2.
`CCC(CC)c1nnc(NC(=O)[C@@H](NC(=O)c2cccc(C)c2)C(C)C)s1` gave NPY-Y2 antag 3.2, NPY Y1 blocker 3.3, NPY-Y2 PAM-ag 8.4 and NPY-Y1 PAM-ag 20.6.
For CC(=O)Nc1ccccc1OCC(=O)NCCc1ccc(Cl)cc1Cl the results were NPY-Y2 antag 0.1, NPY Y1 blocker -0.7, NPY-Y2 PAM-ag 9.5 and NPY-Y1 PAM-ag 19.2.
For Fc1ccc(Nc2ccnc(Nc3ccc(F)cc3)n2)cc1 the results were NPY-Y2 antag -3.0, NPY Y1 blocker -4.6, NPY-Y2 PAM-ag 32.1*, NPY-Y1 PAM-ag 25.6, NPY-Y2 confirm 21.2, NPY-Y1 potentiator 28.4, NPY-Y1 agonist 2 15.0, CNGC inhibitor 23.7* and Y2 agonist ctr 26.5*.
For CC(C)OC(=O)C(C)Nc1n[nH]c(=S)[nH]c1=O (centres undefined) the results were NPY Y1 blocker 1.9, NPY-Y2 PAM-ag 73.2*, NPY-Y1 PAM-ag 2.6, NPY-Y2 confirm 1.1, NPY-Y1 potentiator -1.6, NPY-Y1 agonist 2 10.3, CNGC inhibitor -1.3 and Y2 agonist ctr 11.5*.
`CN1CCC(NC(=S)Nc2cccc([N+](=O)[O-])c2)CC1` gave NPY Y1 blocker 2.0, NPY-Y2 PAM-ag 8.8 and NPY-Y1 PAM-ag 11.5.
O=C(O)c1nccnc1C(=O)Nc1ccc(Oc2c(Cl)cccc2Cl)nc1 was read as NPY-Y2 PAM-ag 73.1*, NPY-Y1 PAM-ag 12.3, NPY-Y2 confirm -2.6, NPY-Y1 potentiator -2.3, NPY-Y1 agonist 2 -12.4, CNGC inhibitor -8.3 and Y2 agonist ctr -0.2.
Screening COCCNC(=O)CN1C(=O)CSc2cc(S(=O)(=O)N3CCCCCC3)ccc21 returned NPY-Y2 antag 0.6, NPY Y1 blocker 1.3, NPY-Y2 PAM-ag 97.2*, NPY-Y1 PAM-ag -10.6, NPY-Y2 confirm -1.9, NPY-Y1 potentiator -9.6, NPY-Y1 agonist 2 -13.5, CNGC inhibitor -0.2 and Y2 agonist ctr -7.5.
COC(=O)CN1C(=S)N(c2ccc(Cl)cc2)C(=O)C1CC(=O)Nc1ccc(Cl)cc1 (centres undefined) was read as NPY-Y2 antag 1.6, NPY Y1 blocker -11.2, NPY-Y2 PAM-ag 54.7*, NPY-Y1 PAM-ag 48.2, NPY-Y2 confirm 48.8*, NPY-Y1 potentiator 71.6*, NPY-Y1 agonist 2 67.5*, CNGC inhibitor 59.8* and Y2 agonist ctr 66.9*.
`N#Cc1cnn(-c2ccc(F)cc2)c1N` gave NPY-Y2 PAM-ag 55.2*, NPY-Y1 PAM-ag 12.8, NPY-Y2 confirm -6.5, NPY-Y1 potentiator -13.7, NPY-Y1 agonist 2 -25.4, CNGC inhibitor -7.3 and Y2 agonist ctr -14.9.
For Cc1cc(C)nc(Oc2ccc(Br)cc2)n1 the results were NPY-Y2 PAM-ag 91.1*, NPY-Y1 PAM-ag -7.4, NPY-Y2 confirm 0.4, NPY-Y1 potentiator 3.9, NPY-Y1 agonist 2 -7.7, CNGC inhibitor 1.2 and Y2 agonist ctr 3.0.
